Results reported in ChEMBL document CHEMBL1125116 (J Med Chem, 1990).

Columns and labels:
Rattus norvegicus [1] = assay: Biodistribution of [125I]IBF in striatum was determined in rats 120 minutes after intraveneous injection; assay type: ADME, organism-based; settings: in vivo, iv, 2 h
Rattus norvegicus [2] = assay: Biodistribution of [125I]IBF in thyroid was determined in rats 15 minutes after intraveneous injection; assay type: ADME, organism-based, Thyroid gland; settings: in vivo, iv, 0.25 h
Method in brief: (§1)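 Male Sprague–Dawley rats (225–300 g) with free access to food and water were anesthetized with halothane. Each received 0.2 mL saline containing 8–10 μCi [125I]IBF into the femoral vein and was killed by cardiac excision under halothane at set times. Organs were weighed and gamma-counted, and uptake was calculated against diluted aliquots of the injected dose.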

Rattus norvegicus [3] = assay: Biodistribution of [125I]IBF in thyroid was determined in rats 2 minutes after intraveneous injection; assay type: ADME, organism-based, Thyroid gland; settings: in vivo, iv; method in brief: as §1
Rattus norvegicus [4] = assay: Biodistribution of [125I]IBF in thyroid was determined in rats 30 minutes after intraveneous injection; assay type: ADME, organism-based, Thyroid gland; settings: in vivo, iv, 0.5 h; method in brief: as §1
Rattus norvegicus [5] = assay: Biodistribution of [125I]IBF in thyroid was determined in rats 60 minutes after intraveneous injection; assay type: ADME, organism-based, Thyroid gland; settings: in vivo, iv, 1 h; method in brief: as §1
Rattus norvegicus [6] = assay: Biodistribution of [125I]IBF in thyroid was determined in rats 120 minutes after intraveneous injection; assay type: ADME, organism-based, Thyroid gland; settings: in vivo, iv, 2 h; method in brief: as §1
Rattus norvegicus [7] = assay: Biodistribution of [125I]IBF was in skin determined in rats 2 minutes after intraveneous injection; assay type: ADME, organism-based, Zone of skin; settings: in vivo, iv; method in brief: as §1
Rattus norvegicus [8] = assay: Biodistribution of [125I]-IBF in liver was determined in rats 60 minutes after intraveneous injection; assay type: ADME, organism-based; settings: in vivo, iv, 1 h
Method in brief: (§2)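 Male Sprague–Dawley rats (225–300 g) with free access to food and water. Under halothane anesthesia they received [125I]IBF (8–10 μCi in 0.2 mL saline) into the femoral vein. Rats were killed by cardiac excision under halothane at the stated time. Organs were weighed and gamma-counted, and % dose/organ was taken against diluted aliquots of the injectate. Blood was assumed to be 7% of body weight and muscle 40%.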

Rattus norvegicus [9] = assay: Biodistribution of [125I]IBF in liver was determined in rats 120 minutes after intraveneous injection; assay type: ADME, organism-based; settings: in vivo, iv, 2 h; method in brief: as §2
Rattus norvegicus [10] = assay: Biodistribution of [125I]IBF in lung was determined in rats 15 minutes after intraveneous injection; assay type: ADME, organism-based; settings: in vivo, iv, 0.25 h; method in brief: as §2
Rattus norvegicus [11] = assay: Biodistribution of [125I]IBF in lung was determined in rats 2 minutes after intraveneous injection; assay type: ADME, organism-based; settings: in vivo, iv; method in brief: as §2
Rattus norvegicus [12] = assay: Biodistribution of [125I]IBF in lung was determined in rats 30 minutes after intraveneous injection; assay type: ADME, organism-based; settings: in vivo, iv, 0.5 h; method in brief: as §2
Rattus norvegicus [13] = assay: Biodistribution of [125I]IBF in lung was determined in rats 60 minutes after intraveneous injection; assay type: ADME, organism-based; settings: in vivo, iv, 1 h; method in brief: as §2
Rattus norvegicus [14] = assay: Biodistribution of [125I]IBF in lung was determined in rats 120 minutes after intraveneous injection; assay type: ADME, organism-based; settings: in vivo, iv, 2 h; method in brief: as §2
Rattus norvegicus [15] = assay: Biodistribution of [125I]IBF in muscle was determined in rats 15 minutes after intraveneous injection; assay type: ADME, organism-based, Muscle tissue; settings: in vivo, iv, 0.25 h; method in brief: as §2
Rattus norvegicus [16] = assay: Biodistribution of [125I]IBF in muscle was determined in rats 2 minutes after intraveneous injection; assay type: ADME, organism-based, Muscle tissue; settings: in vivo, iv; method in brief: as §2
Rattus norvegicus [17] = assay: Biodistribution of [125I]IBF in muscle was determined in rats 30 minutes after intraveneous injection; assay type: ADME, organism-based, Muscle tissue; settings: in vivo, iv, 0.5 h; method in brief: as §2
Rattus norvegicus [18] = assay: Biodistribution of [125I]IBF in muscle was determined in rats 60 minutes after intraveneous injection; assay type: ADME, organism-based, Muscle tissue; settings: in vivo, iv, 1 h; method in brief: as §2
Rattus norvegicus [19] = assay: Biodistribution of [125I]-IBF in muscle was determined in rats 120 minutes after intraveneous injection; assay type: ADME, organism-based, Muscle tissue; settings: in vivo, iv, 2 h; method in brief: as §2
Rattus norvegicus [20] = assay: Biodistribution of [125I]IBF in skin was determined in rats 30 minutes after intraveneous injection; assay type: ADME, organism-based, Zone of skin; settings: in vivo, iv, 0.5 h; method in brief: as §2
Rattus norvegicus [21] = assay: Biodistribution of [125I]-IBF in skin was determined in rats 60 minutes after intraveneous injection; assay type: ADME, organism-based, Zone of skin; settings: in vivo, iv, 1 h; method in brief: as §2
Rattus norvegicus [22] = assay: Biodistribution of [125I]-IBF in skin was determined in rats 120 minutes after intraveneous injection; assay type: ADME, organism-based, Zone of skin; settings: in vivo, iv, 2 h; method in brief: as §2
Rattus norvegicus [23] = assay: Biodistribution of [125I]IBF in skin was determined in rats 15 minutes after intraveneous injection; assay type: ADME, organism-based, Zone of skin; settings: in vivo, iv, 0.25 h; method in brief: as §2
Rattus norvegicus [24] = assay: Biodistribution of [125I]IBF in spleen was determined in rats 15 minutes after intraveneous injection; assay type: ADME, organism-based; settings: in vivo, iv, 0.25 h; method in brief: as §2
Rattus norvegicus [25] = assay: Biodistribution of [125I]IBF in spleen was determined in rats 2 minutes after intraveneous injection; assay type: ADME, organism-based; settings: in vivo, iv; method in brief: as §2
Rattus norvegicus [26] = assay: Biodistribution of [125I]IBF in spleen was determined in rats 30 minutes after intraveneous injection; assay type: ADME, organism-based; settings: in vivo, iv, 0.5 h; method in brief: as §2
Rattus norvegicus [27] = assay: Biodistribution of [125I]IBF in spleen was determined in rats 60 minutes after intraveneous injection; assay type: ADME, organism-based; settings: in vivo, iv, 1 h; method in brief: as §2
Rattus norvegicus [28] = assay: Biodistribution of [125I]IBF in spleen was determined in rats 120 minutes after intraveneous injection; assay type: ADME, organism-based; settings: in vivo, iv, 2 h; method in brief: as §2
Rattus norvegicus [29] = assay: Biodistribution of [125I]-IBF in heart was determined in rats 60 minutes after intraveneous injection; assay type: ADME, organism-based; settings: in vivo, iv, 1 h; method in brief: as §2
[30] = Biodistribution of [125I]IBF in blood was determined in rats 30 minutes after intraveneous injection; settings: rat, in vivo, iv, 0.5 h

CCN1CCC[C@H]1CNC(=O)c1cc(I)cc2c1OCC2
Dose/gram (Rattus norvegicus [1]): 0.444 % dose/g | Dose/organ (Rattus norvegicus [2]): 0.03% | Dose/organ (Rattus norvegicus [3]): 0.06% | Dose/organ (Rattus norvegicus [4]): 0.02% | Dose/organ (Rattus norvegicus [5]): 0.02% | Dose/organ (Rattus norvegicus [6]): 0.08% | Dose/organ (Rattus norvegicus [7]): 8.54% | Dose/organ (Rattus norvegicus [8]): 9.84% | Dose/organ (Rattus norvegicus [9]): 3.95% | Dose/organ (Rattus norvegicus [10]): 1.85% | Dose/organ (Rattus norvegicus [11]): 6.14% | Dose/organ (Rattus norvegicus [12]): 0.82% | Dose/organ (Rattus norvegicus [13]): 0.37% | Dose/organ (Rattus norvegicus [14]): 0.12% | Dose/organ (Rattus norvegicus [15]): 14.36% | Dose/organ (Rattus norvegicus [16]): 11.25% | Dose/organ (Rattus norvegicus [17]): 9% | Dose/organ (Rattus norvegicus [18]): 4.97% | Dose/organ (Rattus norvegicus [19]): 2.3% | Dose/organ (Rattus norvegicus [20]): 5.34% | Dose/organ (Rattus norvegicus [21]): 2.38% | Dose/organ (Rattus norvegicus [22]): 1.18% | Dose/organ (Rattus norvegicus [23]): 8.46% | Dose/organ (Rattus norvegicus [24]): 0.58% | Dose/organ (Rattus norvegicus [25]): 0.96% | Dose/organ (Rattus norvegicus [26]): 0.31% | Dose/organ (Rattus norvegicus [27]): 0.09% | Dose/organ (Rattus norvegicus [28]): 0.03% | Dose/organ (Rattus norvegicus [29]): 0.05% | Dose/organ [30]: 1.26%
